Results: article PMC4278051 (Journal of Breast Cancer, 2014)

Legend:
[1] = biological target: transient receptor potential vanilloid 1 (Homo sapiens, UniProt Q8NER1); assay: Competition; details: inhibition of 1.2 nM ^3[H]RTX binding, MCF-7 membranes, Cheng-Prussoff
TRPV1 [2] = biological target: T1, TRPV1 (Homo sapiens, UniProt Q8NER1); assay: Inhibition of RTX induced ^45Ca^2+ uptake by antagonists in MCF-7; format: cell-based; details: in the presence of RTX 2 nM, n=4
MCF-7 cells = assay: MTT reduction proliferation assay; format: cell-based, human; details: 2, 24, 48 and 72 hours; for MCF-7 cell growth rate / viability compared to the controls (MTT): increasing concentrations (10^-10-10^-4 M capsaicin, capsazepine; 10^-10-10^-6 M RTX, 5-I-RTX), p<0.05, n=6
In short: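 MCF-7 cells grown in DMEM with 20% FBS were seeded at 5×10^3 cells/100 µL in 96-well plates. Cells were exposed to test compound at increasing concentrations (10-10 up to 10^-4 or 10^-6 M, by compound) and assayed at 2, 24, 48 and 72 h. MTT was added for 4 h at 37 °C, 5% CO2, and formazan was dissolved in DMSO for 10 min at RT. OD was read at 570 nm (n=6, mean±SEM) and analysed by Kruskal-Wallis with Dunn post-test.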

TRPV1 [3] = details: ref 23 (Rigoni et al.); cited from earlier work
TRPV1 [4] = biological target: T1, TRPV1; assay: ^45Ca^2+ uptake assay, stimulation by agonists in MCF-7; format: cell-based; details: for E max of Ca^2+ uptake: 20 minutes at 37℃, 10^-11-10^-3 M, n=4

T1 sequence (Q8NER1 whole entry): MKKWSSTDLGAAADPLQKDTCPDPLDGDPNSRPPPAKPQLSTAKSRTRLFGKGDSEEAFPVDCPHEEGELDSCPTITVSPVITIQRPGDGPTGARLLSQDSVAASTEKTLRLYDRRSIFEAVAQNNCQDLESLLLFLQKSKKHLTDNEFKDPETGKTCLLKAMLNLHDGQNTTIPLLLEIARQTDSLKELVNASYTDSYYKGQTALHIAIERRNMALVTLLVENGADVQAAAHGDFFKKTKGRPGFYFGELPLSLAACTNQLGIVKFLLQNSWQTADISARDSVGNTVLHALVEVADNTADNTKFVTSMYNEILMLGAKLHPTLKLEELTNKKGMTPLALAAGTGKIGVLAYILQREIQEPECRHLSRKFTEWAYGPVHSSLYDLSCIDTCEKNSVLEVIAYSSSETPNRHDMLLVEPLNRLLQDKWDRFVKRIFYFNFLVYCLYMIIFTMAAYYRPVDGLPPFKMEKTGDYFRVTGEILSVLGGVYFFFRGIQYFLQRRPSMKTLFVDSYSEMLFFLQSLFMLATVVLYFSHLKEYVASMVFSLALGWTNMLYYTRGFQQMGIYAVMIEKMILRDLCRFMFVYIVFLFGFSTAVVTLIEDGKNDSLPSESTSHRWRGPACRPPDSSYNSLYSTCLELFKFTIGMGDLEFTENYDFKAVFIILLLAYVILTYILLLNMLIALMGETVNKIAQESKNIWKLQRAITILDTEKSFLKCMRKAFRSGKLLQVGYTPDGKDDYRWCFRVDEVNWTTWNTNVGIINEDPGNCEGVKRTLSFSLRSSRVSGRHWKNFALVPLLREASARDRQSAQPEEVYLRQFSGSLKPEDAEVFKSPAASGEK
transient receptor potential vanilloid 1, sequence (Q8NER1 whole entry): as above

| Compound | Ki [1] [nM] | E max of Ca^2+ influx inhibition (TRPV1 [2]) [%] | MCF-7 cell growth rate / viability compared to the controls (MTT) (MCF-7 cells) | Potency relative to the antagonist capsazepine (times more potent) (TRPV1 [3]) | EC50 (TRPV1 [4]) [nM] | Agonist character at TRPV1 expressed in MCF-7, from E max of calcium uptake (TRPV1 [4]; ^45Ca^2+ uptake) | E max of Ca^2+ uptake (TRPV1 [4]; ^45Ca^2+ uptake) [cpm] | Time dependence of MCF-7 growth inhibition (MTT) (MCF-7 cells) |
| --- | --- | --- | --- | --- | --- | --- | --- | --- |
| C=C(C)[C@]12C[C@@H](C)[C@@]34O[C@](Cc5ccccc5)(O[C@@H]1[C@@H]3C=C(COC(=O)Cc1cc(I)c(O)c(OC)c1)C[C@]1(O)C(=O)C(C)=C[C@@H]41)O2 [5-I-RTX, 5-iodoresiniferatoxin] | 0.056 | 108.3 | significant decrease | 20 | – | – | – | – |
| CCCCC/C=C\C/C=C\C/C=C\C/C=C\CCCC(=O)NCCO [Anandamide, anandamide] | – | – | – | – | 110 | full agonist | 557.0 | – |
| COc1cc(CNC(=O)CCCC/C=C/C(C)C)ccc1O [Capsaicin, capsaicin] | – | – | significant decrease | – | – | – | 478.8 | – |
| Oc1cc2c(cc1O)CN(C(=S)NCCc1ccc(Cl)cc1)CCC2 [Capsazepine, capsazepine] | – | – | significant decrease | – | – | – | – | – |
| C=C(C)[C@]12C[C@@H](C)[C@@]34O[C@](Cc5ccccc5)(O[C@@H]1[C@@H]3C=C(COC(=O)Cc1ccc(O)c(OC)c1)C[C@]1(O)C(=O)C(C)=C[C@@H]41)O2 [RTX, resiniferatoxin] | – | – | significant decrease | – | 24 | – | 777.0 | time-dependent behavior |
